Laboratory results published in ChEMBL document CHEMBL3872217, “Structure-guided discovery of thiazolidine-2,4-dione derivatives as a novel class of Leishmania major pteridine reductase 1 inhibitors” (Eur J Med Chem, 2016).
Activity calls are given as the source filed them. No cut-off for these calls is given here.

Assays:
[1] = biological target: T1, Pteridine reductase 1 (Leishmania major) (UniProt Q01782); assay: Binding affinity to Leishmania major recombinant N-terminal hexa-His tagged PTR1 expressed in Escherichia coli BL21(DE3) assessed as change in melting temperature at 50 uM at pH 4.7 by SYPRO orange dye based thermal shift assay
T1 sequence (whole entry): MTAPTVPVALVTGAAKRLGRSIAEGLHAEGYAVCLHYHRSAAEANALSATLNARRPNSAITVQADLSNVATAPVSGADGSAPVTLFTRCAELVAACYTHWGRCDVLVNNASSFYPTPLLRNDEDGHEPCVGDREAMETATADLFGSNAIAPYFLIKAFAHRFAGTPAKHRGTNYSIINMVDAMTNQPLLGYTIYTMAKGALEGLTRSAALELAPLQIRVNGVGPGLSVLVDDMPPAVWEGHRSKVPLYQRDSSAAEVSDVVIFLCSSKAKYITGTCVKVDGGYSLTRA
Summary of the method: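 Recombinant LmPTR1 from E. coli BL21(DE3) with pET-LmPTR1, Ni-NTA purified. Protein 5 μM in 50 mM sodium acetate pH 4.7 with SYPRO Orange (excitation 492, emission 610 nm); compound 50 μM from 1 mM DMSO stock; reference wells with DMSO only. Melt 25–85 °C at 1 °C per min; Tm from Boltzmann sigmoidal fit; triplicate; ΔTm compared by Kruskal-Wallis.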

[2] = biological target: T1, Pteridine reductase 1 (Leishmania major); assay: Inhibition of Leishmania major recombinant N-terminal hexa-His tagged PTR1 catalytic activity expressed in Escherichia coli BL21(DE3) at 50 uM using biopterin as substrate measured for 60 sec in presence of NADPH by UV-visible spectrophotometric method relative to control
[3] = biological target: T2, Pteridine reductase 1 (Leishmania major, UniProt Q01782); assay: Inhibition of Leishmania major recombinant N-terminal hexa-His tagged PTR1 catalytic activity expressed in Escherichia coli BL21(DE3) using biopterin as substrate measured for 60 sec in presence of NADPH by UV-visible spectrophotometric method relative to control
T2 sequence (Q01782 whole entry): T1 sequence (whole entry)
Summary of the method: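 Spectrophotometric assay at 30 °C with purified recombinant LmPTR1 at 0.2 μM in 20 mM sodium citrate pH 4.7, with NADPH and biopterin cofactor/substrate. Compound added in 5% DMSO (v/v). NADPH consumption followed as the drop in absorbance at 340 nm over 60 s; triplicate. IC50 by non-linear regression over at least six inhibitor concentrations.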

[4] = biological target: T1, Pteridine reductase 1 (Leishmania major); assay: Effect on thermal stability of Leishmania major recombinant N-terminal hexa-His tagged PTR1 expressed in Escherichia coli BL21(DE3) by SYPRO orange dye based thermal shift assay
Summary of the method: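 Dose-response thermal stability run on Ni-NTA purified LmPTR1 (expressed from pET-LmPTR1 in E. coli BL21(DE3)) at 5 μM in 50 mM sodium acetate pH 4.7 with SYPRO Orange. Excitation 492 nm and emission 610 nm; ramp 25–85 °C, 1 °C per min. Tm taken from a Boltzmann sigmoidal fit against DMSO reference wells; done in triplicate.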

[5] = biological target: T1, Pteridine reductase 1 (Leishmania major); assay: Noncompetitive inhibition of Leishmania major recombinant N-terminal hexa-His tagged PTR1 catalytic activity expressed in Escherichia coli BL21(DE3) at 25 to 45 uM at pH 4.7 in presence of saturating concentration of biopterin and varying levels of NADPH by double-reciprocal plot analysis
Summary of the method: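 Inhibition mode measured under the 340 nm kinetic conditions (0.2 μM LmPTR1, 20 mM sodium citrate pH 4.7, 30 °C, 60 s). Biopterin held at saturating 40 μM; NADPH varied over 5.0, 7.5, 10.0, 20.0 and 40.0 μM at two fixed inhibitor concentrations. Analysed by double-reciprocal plots; means of at least three experiments.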

[6] = biological target: T1, Pteridine reductase 1 (Leishmania major); assay: Noncompetitive inhibition of Leishmania major recombinant N-terminal hexa-His tagged PTR1 catalytic activity expressed in Escherichia coli BL21(DE3) assessed as decrease in thermal shift stabilization at 50 uM at pH 4.7 in presence of varying levels of NADPH and constant biopterin substrate concentration by SYPRO orange dye based assay
Summary of the method: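 Inhibition type probed by repeating the TSA screen (5 μM LmPTR1, 50 mM sodium acetate pH 4.7, SYPRO Orange, compound 50 μM) while varying NADPH at 0.0, 3.0, 6.25, 12.5 and 50 μM. Triplicate; ΔTm values compared by Kruskal-Wallis non-parametric ANOVA.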

ΔTm [1]	inhibition [2]	IC50 [3]	Activity [4]	inhibition [5]	inhibition [6]	Compound
> 1 °C	–	–	–	–	–	COc1ccc(Br)c(/C=C2\SC(=O)NC2=O)c1
3.01 °C	–	–	–	–	–	O=C1NC(=O)/C(=C/c2ccc(Cl)c(Cl)c2)S1
> 1 °C	–	–	–	–	–	O=C1NC(=O)/C(=C/c2ccc(Cl)cc2Cl)S1
1.7 °C	36%	589 µM	–	–	–	O=C1NC(=O)/C(=C/c2c(F)cccc2Br)S1
< 1 °C	–	–	–	–	–	O=C1NC(=O)/C(=C/c2c(Cl)cccc2Cl)S1
> 1 °C	Active	75.9 µM	> 200 µM	–	–	O=C1NC(=O)/C(=C/c2cc(Cl)ccc2O)S1
11 °C	Active	44.7 µM	> 200 µM	Active	Active	O=C1NC(=O)/C(=C/c2cc(Cl)cc(Br)c2O)S1
